Measurements collected from several papers.
SRC: Proto-oncogene tyrosine-protein kinase Src (SRC, Homo sapiens, UniProt P12931)
SRC T341M: Proto-oncogene tyrosine-protein kinase Src (SRC, Homo sapiens, UniProt P12931, T341M)

Compound	target	observed	mode	method	concentration	quantity	value
COc1cc2ncnc(Nc3ccc(Oc4ccccc4)c(C)c3C)c2cc1OC	SRC	enzyme activity	inhibitor	–	1 µM	inhibition	78%
CCCS(=O)(=O)Nc1ccc(F)c(C(=O)c2c[nH]c3ncc(-c4ccc(Cl)cc4)cc23)c1F	SRC	enzyme activity	inhibitor	–	1 µM	inhibition	< 20%
COc1ccc(COc2ccc(Cc3cnc(N)nc3N)cc2OC)cc1	SRC	cell-free assay	–	–	0.5 µM	remaining signal	97.9%
Cc1cc(NC(=O)c2cccc(S(F)(F)(F)(F)F)c2)cc(-n2ccn3nc(-c4cccnc4)cc23)c1	SRC	cell-free assay	–	competition with immobilised ligand	1 µM	remaining binding	100%
Cc1cc(NC(=O)c2cccc3cc(-c4cccc5[nH]nc(N)c45)ccc23)ccc1F	SRC T341M	enzyme activity	inhibitor	–	0.1 µM	activity vs control	90%
O=C1c2ccccc2-c2n[nH]c3cccc1c23	SRC	enzyme activity	inhibitor	–	0.5 µM	activity vs control	97.6%
CNC(=O)c1ccc(Nc2ncc(C(F)(F)F)c(NCc3nccnc3N(C)S(C)(=O)=O)n2)cc1	SRC	cell-free assay	–	competition with immobilised ligand	0.1 µM	remaining binding	79%
O=C(CSc1nc2nccnc2c(=O)n1CCc1ccccc1)Nc1nccs1	SRC	enzyme activity	inhibitor	–	10 µM	inhibition	7%
Cc1ccc(Nc2nccc(N(C)c3ccc4c(C)n(C)nc4c3)n2)cc1S(N)(=O)=O	SRC	enzyme activity	inhibitor	–	10 µM	inhibition	89%
COc1cc2nccc(Oc3ccc(NC(=O)c4c5n(n(-c6ccc(F)cc6)c4=O)CCCC5)cc3)c2cc1OC	SRC	enzyme activity	inhibitor	–	0.1 µM	inhibition	49%
CSc1nc(C)c(-c2ccnc(Nc3ccc(N4CCOCC4)cc3)c2)[nH]1	SRC	enzyme activity	inhibitor	–	10 µM	inhibition	12.5%
N#CCCc1ccc2c(c1)-c1[nH]c3ccc([N+](=O)[O-])cc3c1CC(=O)N2	SRC	cell-free assay	–	–	0.5 µM	remaining signal	30.8%
C[C@@H]1CN(c2cc(-c3nn(C)c4ccc(OC5(C)CC5)cc34)ncn2)C[C@H](C)O1	SRC	cell-free assay	–	competition with immobilised ligand	1 µM	remaining binding	100%
Cc1ccc(C(=O)NCc2ccsc2)cc1C#Cc1cn(C(C)C)c2ncnc(N)c12	SRC T341M	enzyme activity	inhibitor	–	1 µM	activity vs control	79%
CN(C)C1CCN(CC#Cc2nn(C3CCCC3)c3nc(NCc4ccccc4)ncc23)C1 (stereo not drawn)	SRC	enzyme activity	inhibitor	FRET	10 µM	inhibition	41%
CCCCN(CCCC)C(=O)CN1C[C@H](c2cc(OC)c3c(c2)OCO3)[C@@H](C(=O)O)[C@@H]1CC(C)(C)CCC	SRC	cell-free assay	–	competition with immobilised ligand	1 µM	remaining binding	100%
COc1cc2c(Nc3ccc(Br)cc3F)ncnc2cc1OCC1CCN(C)CC1	SRC	cell-free assay	–	–	0.5 µM	remaining signal	11%
CCC(=O)N[C@H]1CC[C@@H](C(=O)N(C)c2ccc(-c3nc4ccccc4o3)cc2)C1	SRC	cell-free assay	–	competition with immobilised ligand	1 µM	remaining binding	93%
CNC(=O)c1cc2c(Oc3ccc(NC(=O)C4(C(=O)Nc5ccc(F)cc5)CC4)cc3)ccnc2cc1OC	SRC	enzyme activity	inhibitor	radiometric	1 µM	inhibition	97%
FC(F)(F)Oc1cccc(-c2cnc3ccc(-c4ccncc4)nn23)c1	SRC	enzyme activity	inhibitor	radiometric	1 µM	activity vs control	47%
CC(=O)c1c(NS(C)(=O)=O)c2cc(-c3ccc(Cl)cc3)c(-c3ccc(Cl)cc3Cl)nc2n(C)c1=O	SRC	cell-free assay	–	competition with immobilised ligand	1 µM	remaining binding	100%
COc1cc2ncnc(Nc3cccc(Cl)c3)c2cc1OC	SRC	cell-free assay	–	–	0.5 µM	remaining signal	71.9%
COc1cccc2c(NCc3ccccc3)nc(-n3c(N)nc4ccccc43)nc12	SRC	target engagement in cells	inhibitor	chemoproteomics	20 mM	inhibition	-15.5%
O=C(NCc1ncc(C(F)(F)F)cc1Cl)c1ccc2c(c1)C1(CCS(=O)(=O)CC1)[C@@H](C1CC1)N2S(=O)(=O)c1ccc(F)cc1	SRC	cell-free assay	–	competition with immobilised ligand	1 µM	remaining binding	98%
Cc1cc(Nc2nc(-c3ccccc3)nc3ccccc23)n[nH]1	SRC	cell-free assay	–	–	0.5 µM	remaining signal	24.4%
Cc1noc([C@H]2C[C@@H](c3ccc(C(F)(F)F)cc3)CN(C(=O)N3CCS(=O)(=O)C3)C2)n1	SRC	cell-free assay	–	competition with immobilised ligand	1 µM	remaining binding	96%
COc1cc(/C=C/C(=O)CC(=O)/C=C/c2ccc(O)c(OC)c2)ccc1O	SRC	enzyme activity	inhibitor	–	1 µM	activity vs control	81%
